Assay outcomes (PubChem)
Beta apoptosis: blocks beta cell apoptosis. INS-1E cytokine-induced death, ATP luminescence, 48 h; percent of positive-control rescue, neutral wells zero. protection from apoptosis, % (test concentration not listed). hit rate 0.8% among 300,000. AID 435005;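 active means Every replicate reaches about 75%, or at least half do and their mean reaches it too, limit read from the data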;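 further: 0% = cytokine-treated negative control wells and 100% = positive control rescue; higher means more ATP so stronger rescue from cytokine killing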
CSC inhib: cancer stem cell inhibition | hit rate 1.1% among 300,000 | inhibition, % at 7.5 µM | AID 2717 | cancer stem cell-like cells viability, luminescence; in the data active means inhibition above about 75%; tested in HMLE shEcad cells
MC4R antag cAMP: blocks human MC4R cAMP signaling. hit rate 0.48% among 360,000. MC4R-expressing cells, MTII-stimulated cAMP, LANCE TR-FRET. inhibition, % at 6.5 µM. P32245. AID 540295;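 active means inhibition above its plate's cutoff, the mean of tested wells on that plate plus 3 SD, cut at about 29% in these data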;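 further: 0% = Melanotan II alone and 100% = Melanotan II plus saturating MCL0020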
Target sequence (P32245 whole entry, looked up): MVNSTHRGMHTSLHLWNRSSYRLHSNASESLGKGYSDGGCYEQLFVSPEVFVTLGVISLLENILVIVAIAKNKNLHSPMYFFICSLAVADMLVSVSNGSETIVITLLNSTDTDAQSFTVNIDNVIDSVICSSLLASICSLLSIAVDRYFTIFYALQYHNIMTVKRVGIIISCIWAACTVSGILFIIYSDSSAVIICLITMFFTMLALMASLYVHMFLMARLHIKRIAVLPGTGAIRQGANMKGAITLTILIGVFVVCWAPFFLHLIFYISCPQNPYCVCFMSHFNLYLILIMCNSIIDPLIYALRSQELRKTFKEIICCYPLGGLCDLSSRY
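material = U2OS cells stably expressing human melanocortin 4 receptor (MC4R) | also added = Melanotan II challenge | dosing = single nominal compound dose of 6.5 µM | detection = TR-FRET with Eu-cAMP and labeled anti-cAMP, 671 nm | replication = singlicate | timing = compound 30 min, challenge 1 h, detection 1 h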
MC4R ag barr: agonists of human melanocortin 4 receptor (MC4R) beta-arrestin; P32245; U2OS MC4R beta-arrestin complementation, luminescence; percent of melanotan II response, DMSO zero; activation, % at 8.9 µM; hit rate 0.98% among 360,000; AID 540308;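 active means activation above a per-plate cutoff, the mean activation of sample wells on that plate plus 3 SD, cut at about 8% in these data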
TMEM16A inh: inhibitors of mouse TMEM16A calcium-activated chloride channel; normalized B-score (activity score, 25-100; higher = stronger inhibition) at 10 µM; hit rate 1.2% among 310,000; HEK293 TMEM16A/YFP iodide influx fluorescence, ionomycin;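 active means ratio plate-corrected score three or more library SD toward inhibition, starting fluorescence score within five deviations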;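 further: score derived from kinetic fluorescence span divided by baseline fluorescence per well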
TMEM16A act: activates or potentiates the mouse TMEM16A chloride channel. hit rate 0.3% among 340,000. AID 623877. Q8BHY3. B-score at 10 µM. HEK293 TMEM16A/YFP-H148Q/I152L, iodide quench fluorescence; hits give low values;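 active means fluorescence-ratio B-score plate-corrected deviation score at least 3 library SD below zero, with starting fluorescence score within 5 deviations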;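 further: channel opened by trigger with iodide after compound preincubation; score built on the fluorescence ratio of max minus min over baseline; more negative score means more quench and so TMEM16A activation or potentiation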
cAMP nonselect: counter-screen for MC4R antagonists: nonselective cAMP signaling inhibitors | shares compounds with MC4R antag cAMP | AID 602193 | inhibition, % at 6.5 µM | hit rate 26% among 1,600 | parental U2OS, forskolin cAMP, LANCE TR-FRET;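 active means mean inhibition over triplicates above the low-control well mean plus 3 SD, set per campaign, cut at about 13% in these data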;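 further: signal is single emission at 671 nm which falls as cellular cAMP rises; 0% = forskolin-stimulated wells and 100% = buffer without forskolin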
MC4R cAMP antag: human MC4R cAMP antagonism confirmation; shares compounds with MC4R antag cAMP; hit rate 27% among 1,600; inhibition, % at 6.5 µM; AID 602195; MC4R-expressing cells, MTII-stimulated cAMP, TR-FRET; in the data active means inhibition above about 29%;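 further: 0% = agonist stimulated wells alone and 100% = agonist stimulated wells plus saturating reference antagonist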
* marks the source's active call; other numbers are inactive results; i = inactive; ? = inconclusive; . = not tested or not shown. Compounds with a hit are over-represented: about 3.8% of the library has one in this group of screens.

SMILES	Beta apoptosis	CSC inhib	MC4R antag cAMP	MC4R ag barr	TMEM16A inh	TMEM16A act	cAMP nonselect	MC4R cAMP antag
O=Cc1cn(-c2ccccc2)nc1-c1ccccc1	.	4	14	1	i	i	.	.
CC(NC(=O)C1CCN(S(=O)(=O)c2ccc(Br)s2)CC1)c1ccccc1 (stereo unspecified)	-4	-4	0	0	i	i	.	.
CC1=NN(c2ccc(Cl)c(C(=O)O)c2)C(=O)/C1=C\c1ccc(-c2ccc(C(=O)O)cc2)o1	.	.	14	-1	.	i	.	.
ClCC1NCC(c2ccccc2Cl)c2c1[nH]c1ccccc21 (stereo unspecified)	-5	20	36*	3	i	i	2	3
COc1ccc(C(=O)CCN2CCC(C)CC2)cc1	-7	-1	31*	-2	i	i	9	17
CC(C)Cc1nc2oc3c(Cl)ncnc3c2c2c1CCC2	-3	86*	60*	-4	i	i	8	43*
COc1cc(OC)cc(OC(=O)C2CCN(C(=O)c3ccc(Cl)cc3)CC2)c1	-4	-11	29*	2	.	i	6	7
O=[N+]([O-])c1ccc(O)c(C=NNc2ccc(S(=O)(=O)O)cc2)c1	.	.	-6	-1	.	i	.	.
CCOC(=O)CSc1nc2c(sc(=S)n2-c2ccc(CC)cc2)c(=O)[nH]1	.	.	31*	0	i	i	3	-4
NC(=O)c1sc2nc(N3CCCCC3)c3c(c2c1N)CCCC3	-5	-16	-1	3	i	i	.	.
COc1cc(C(=O)NCC(=O)N/N=C\C(C)=C/c2ccccc2)cc(OC)c1OC	1	.	30*	0	i	i	-1	-4
CCC(C)Sc1ccc(-c2nc3ccc(C)cn3c2NCc2ccccc2)cc1OC (stereo unspecified)	97*	-13	35*	-1	i	i	18*	44*
CC(C)(C)OC(=O)NCCc1nnc(S(=O)(=O)Cc2ccc(Cl)cc2Cl)o1	-88	?	31*	-2	i	i	4	38*
CC1(C)C(=O)Nc2ccccc2N1C(=O)COC(=O)c1cc(S(=O)(=O)N2CCOCC2)ccc1F	-4	-2	36*	-2	i	i	17*	46*
CCc1ccc(NC(=O)C(=O)NCCN2CCN(S(=O)(=O)c3ccccc3)CC2)cc1	0	-1	32*	0	i	i	4	8
CCN(c1cccc(C)c1)S(=O)(=O)c1cc2c3c(c1)CCC(=O)N3CCC2	0	.	0	0	i	i	.	.
COC(=O)CSc1nnc(-c2ccc(S(=O)(=O)N3CCCCC3)cc2)o1	-6	-13	33*	-2	i	i	13	44*
Cc1cccc(OC(=O)Cn2c(C(F)(F)F)nc3ccccc32)c1	-5	-5	12	0	i	i	.	.
O=C(CCC1CCCCC1)NCCS(=O)(=O)N1CCN(c2ccc(F)cc2)CC1	.	5	7	5	i	i	.	.
CCc1c(C(=O)N/N=C/c2ccco2)nnn1-c1nonc1N	-8	.	1	-1	i	i	.	.
O=C(CCOc1ccccc1)Nc1ccc(Br)cc1	1	-9	24	0	i	i	.	.
COc1ccc(N(C(=O)CCl)C(C(=O)NCCc2ccccc2)c2cccs2)cc1Cl (stereo unspecified)	98*	109*	34*	21*	i	i	-28	37*
O=C1CCCN1C(=O)COc1ccccc1[N+](=O)[O-]	-2	.	7	-1	i	i	.	.
CC(C)N(C)c1ncnc2c1ncn2[C@H]1CN(CCc2ccccc2)C[C@@H](CO)O1	.	.	4	1	.	.	.	.
CCS(=O)(=O)c1ncc(Cl)c(C(=O)Nc2ccc(S(=O)(=O)N(C)c3ccccc3)cc2)n1	105*	98*	52*	-5	i	i	4	36*
SMILES	Beta apoptosis	CSC inhib	MC4R antag cAMP	MC4R ag barr	TMEM16A inh	TMEM16A act	cAMP nonselect	MC4R cAMP antag
COc1cccc(CNC(=O)CCCc2cn(C)c3ccccc23)c1	1	-2	3	-1	i	i	.	.
CN1C(=O)CC(C(=O)Nc2ccccc2F)SC1=Nc1ccc2c(c1)OCO2 (stereo unspecified)	1	10	33*	1	i	i	2	-1
CC(=O)c1ccccc1OCCOc1ccccc1C(C)=O	.	10	-1	-3	i	i	.	.
CCOC(=O)c1ccc(NC(=O)N2CCN(c3cccc(OC)c3)CC2)cc1	1	5	29*	0	i	i	-5	-6
COC(=O)[C@H](Cc1c[nH]c2ccccc12)NC(=O)NCc1ccc(OC)cc1	-2	-8	37*	1	i	i	-4	1
COC(=O)c1c(NC(=O)COC(=O)c2ccc(O)cc2)sc2c1CCCCC2	9	22	30*	3	i	i	-1	6
C=CCN(Cc1ccc(Cl)s1)C(=O)c1cc(S(=O)(=O)N2CCOCC2)ccc1F	-2	.	1	1	.	i	.	.
Cc1sc2nc(CN3CCOCC3)nc(Cl)c2c1C	-8	0	32*	-2	i	i	11	28
COCCCNC(=O)c1ccc2c(=O)n(Cc3ccc(Cl)cc3)c(=S)[nH]c2c1	2	-8	6	-1	i	i	.	.
O=C(Nc1cccc(S(=O)(=O)N2CCCC2)c1)c1ccco1	-5	-18	12	-1	.	i	.	.
CCn1nc([N+](=O)[O-])c(C(C#N)c2nc3ccccc3n2C)c(Cl)c1=O (stereo unspecified)	10	30	5	-2	i	i	.	.
CCN1CCN(C(c2cccs2)C(C)NS(=O)(=O)c2ccc(C)cc2)CC1 (stereo unspecified)	-1	-12	30*	-2	i	i	1	-8
COC(=O)C[C@@H]1C[C@@H]2c3cc(NC(=O)Cc4ccncc4)ccc3O[C@@H]2[C@@H](CO)O1	.	.	2	0	.	.	.	.
